Experimental data taken from ChEMBL document CHEMBL3763128, “Synthesis and antibacterial evaluation of novel 4″-glycyl linked quinolyl-azithromycins with potent activity against macrolide-resistant pathogens” (2016).
Converted amounts (≈) assume the structure as drawn.

Tests used:
Assay type in all cases: functional
[1] = test system: Staphylococcus aureus; assay: Antibacterial activity against erythromycin-susceptible Staphylococcus aureus by agar microdilution method
Method in brief: (§1)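 MIC by agar microdilution following NCCLS guidelines. Values in μg/mL. Only differences of more than one twofold dilution were treated as significant. Ery-S denotes erythromycin-susceptible strains.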

[2] = test system: Streptococcus pneumoniae; assay: Antibacterial activity against erythromycin-susceptible Streptococcus pneumoniae by agar microdilution method; method in brief: as §1
[3] = test system: Streptococcus pneumoniae; assay: Antibacterial activity against efflux mediated macrolide resistant Streptococcus pneumoniae by agar microdilution method
Method in brief: (§2)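 Agar microdilution per NCCLS guidelines; MIC reported in μg/mL; differences treated as significant only when more than a factor of 2 (one dilution) apart.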

[4] = test system: Moraxella catarrhalis; assay: Antibacterial activity against Moraxella catarrhalis by agar microdilution method; method in brief: as §1
[5] = test system: Streptococcus pyogenes; assay: Antibacterial activity against erythromycin-susceptible Streptococcus pyogenes by agar microdilution method; method in brief: as §1
[6] = test system: Streptococcus pyogenes; assay: Antibacterial activity against efflux mediated macrolide resistant Streptococcus pyogenes by agar microdilution method; method in brief: as §2
[7] = test system: Staphylococcus aureus; assay: Antibacterial activity against constitutive macrolide-lincosamide-streptogramin B resistant Staphylococcus aureus by agar microdilution method; method in brief: as §2
[8] = test system: Staphylococcus aureus; assay: Antibacterial activity against inducibly macrolide-lincosamide-streptogramin B resistant Staphylococcus aureus by agar microdilution method; method in brief: as §2
[9] = test system: Streptococcus pyogenes; assay: Antibacterial activity against constitutive macrolide-lincosamide-streptogramin B resistant Streptococcus pyogenes by agar microdilution method; method in brief: as §2
[10] = test system: Staphylococcus aureus; assay: Antibacterial activity against efflux mediated macrolide resistant Staphylococcus aureus by agar microdilution method; method in brief: as §2
[11] = test system: Haemophilus influenzae; assay: Antibacterial activity against Haemophilus influenzae by agar microdilution method; method in brief: as §1
[12] = test system: Streptococcus pneumoniae; assay: Antibacterial activity against constitutive macrolide-lincosamide-streptogramin B resistant Streptococcus pneumoniae by agar microdilution method; method in brief: as §2
[13] = test system: Streptococcus pyogenes; assay: Antibacterial activity against inducibly macrolide-lincosamide-streptogramin B resistant Streptococcus pyogenes by agar microdilution method; method in brief: as §2

CCC1OC(=O)[C@H](C)[C@@H](O[C@H]2C[C@@](C)(OC)[C@@H](OC(=O)CNCCCNCCOCCOCCNc3cc4c(cc3F)c(=O)c(C(=O)O)cn4C3CC3)[C@H](C)O2)C(C)[C@@H](O[C@@H]2O[C@H](C)C[C@H](N(C)C)[C@H]2O)[C@](C)(O)C[C@@H](C)CN(C)[C@H](C)[C@@H](O)[C@]1(C)O (single isomer, unassigned)
MIC [1]: ≤ 0.125 µg/mL | MIC [2]: ≤ 0.125 µg/mL | MIC [3]: 1 µg/mL (≈ 0.807 µM) | MIC [4]: 2 µg/mL (≈ 1.61 µM) | MIC [5]: ≤ 0.125 µg/mL | MIC [6]: 1 µg/mL (≈ 0.807 µM) | MIC [7]: > 64 µg/mL | MIC [8]: 4 µg/mL (≈ 3.23 µM) | MIC [9]: 4 µg/mL (≈ 3.23 µM) | MIC [10]: 2 µg/mL (≈ 1.61 µM) | MIC [11]: 4 µg/mL (≈ 3.23 µM) | MIC [12]: 2 µg/mL (≈ 1.61 µM) | MIC [13]: 0.5 µg/mL (≈ 0.403 µM)

CCC1OC(=O)[C@H](C)[C@@H](O[C@H]2C[C@@](C)(OC)[C@@H](OC(=O)CNCCCNCCOCCNc3cc4c(=O)c(C(=O)O)cn(C5CC5)c4cc3Cl)[C@H](C)O2)C(C)[C@@H](O[C@@H]2O[C@H](C)C[C@H](N(C)C)[C@H]2O)[C@](C)(O)C[C@@H](C)CN(C)[C@H](C)[C@@H](O)[C@]1(C)O (single isomer, unassigned)
MIC [1]: ≤ 0.125 µg/mL | MIC [2]: ≤ 0.125 µg/mL | MIC [3]: 0.25 µg/mL (≈ 0.206 µM) | MIC [4]: 0.25 µg/mL (≈ 0.206 µM) | MIC [5]: ≤ 0.125 µg/mL | MIC [6]: 0.5 µg/mL (≈ 0.413 µM) | MIC [7]: > 64 µg/mL | MIC [8]: 0.5 µg/mL (≈ 0.413 µM) | MIC [9]: 1 µg/mL (≈ 0.825 µM) | MIC [10]: 0.5 µg/mL (≈ 0.413 µM) | MIC [11]: 2 µg/mL (≈ 1.65 µM) | MIC [12]: 0.25 µg/mL (≈ 0.206 µM) | MIC [13]: 0.25 µg/mL (≈ 0.206 µM)

CCC1OC(=O)[C@H](C)[C@@H](O[C@H]2C[C@@](C)(OC)[C@@H](OC(=O)CNCCCNCCOCCNc3cc4c(cc3F)c(=O)c(C(=O)O)cn4C3CC3)[C@H](C)O2)C(C)[C@@H](O[C@@H]2O[C@H](C)C[C@H](N(C)C)[C@H]2O)[C@](C)(O)C[C@@H](C)CN(C)[C@H](C)[C@@H](O)[C@]1(C)O (single isomer, unassigned)
MIC [1]: 0.25 µg/mL (≈ 0.209 µM) | MIC [2]: ≤ 0.125 µg/mL | MIC [3]: 0.25 µg/mL (≈ 0.209 µM) | MIC [4]: 1 µg/mL (≈ 0.836 µM) | MIC [5]: ≤ 0.125 µg/mL | MIC [6]: 2 µg/mL (≈ 1.67 µM) | MIC [7]: > 64 µg/mL | MIC [8]: 2 µg/mL (≈ 1.67 µM) | MIC [9]: 4 µg/mL (≈ 3.35 µM) | MIC [10]: 1 µg/mL (≈ 0.836 µM) | MIC [11]: 2 µg/mL (≈ 1.67 µM) | MIC [12]: 2 µg/mL (≈ 1.67 µM) | MIC [13]: 0.5 µg/mL (≈ 0.418 µM)

CC[C@H]1OC(=O)[C@@H](C)[C@H](O[C@@H]2C[C@](C)(OC)[C@H](OC(=O)CNC(=O)CCNCCOCCOCCNc3cc4c(=O)c(C(=O)O)cn(C5CC5)c4cc3Cl)[C@@H](C)O2)[C@H](C)[C@H](O[C@H]2O[C@@H](C)C[C@@H](N(C)C)[C@@H]2O)[C@@](C)(O)C[C@H](C)CN(C)[C@@H](C)[C@H](O)[C@@]1(C)O (stereo in doubt)
MIC [1]: ≤ 0.125 µg/mL | MIC [2]: ≤ 0.125 µg/mL | MIC [3]: 1 µg/mL (≈ 0.787 µM) | MIC [4]: 1 µg/mL (≈ 0.787 µM) | MIC [5]: ≤ 0.125 µg/mL | MIC [6]: 2 µg/mL (≈ 1.57 µM) | MIC [7]: > 64 µg/mL | MIC [8]: 4 µg/mL (≈ 3.15 µM) | MIC [9]: 8 µg/mL (≈ 6.3 µM) | MIC [10]: 0.5 µg/mL (≈ 0.394 µM) | MIC [11]: 4 µg/mL (≈ 3.15 µM) | MIC [12]: 4 µg/mL (≈ 3.15 µM) | MIC [13]: 1 µg/mL (≈ 0.787 µM)

CC[C@H]1OC(=O)[C@@H](C)[C@H](O[C@@H]2C[C@](C)(OC)[C@H](OC(=O)CNCCCNCCOCCOCCNc3cc4c(=O)c(C(=O)O)cn(C5CC5)c4cc3Cl)[C@@H](C)O2)[C@H](C)[C@H](O[C@H]2O[C@@H](C)C[C@@H](N(C)C)[C@@H]2O)[C@@](C)(O)C[C@H](C)CN(C)[C@@H](C)[C@H](O)[C@@]1(C)O (stereo in doubt)
MIC [1]: ≤ 0.125 µg/mL | MIC [2]: ≤ 0.125 µg/mL | MIC [3]: 0.5 µg/mL (≈ 0.398 µM) | MIC [4]: 0.5 µg/mL (≈ 0.398 µM) | MIC [5]: ≤ 0.125 µg/mL | MIC [6]: 1 µg/mL (≈ 0.796 µM) | MIC [7]: > 64 µg/mL | MIC [8]: 1 µg/mL (≈ 0.796 µM) | MIC [9]: 2 µg/mL (≈ 1.59 µM) | MIC [10]: 1 µg/mL (≈ 0.796 µM) | MIC [11]: 2 µg/mL (≈ 1.59 µM) | MIC [12]: 1 µg/mL (≈ 0.796 µM) | MIC [13]: 0.25 µg/mL (≈ 0.199 µM)

CC[C@H]1OC(=O)[C@@H](C)[C@H](O[C@@H]2C[C@](C)(OC)[C@H](OC(=O)CNC(=O)CCNCCNc3cc4c(=O)c(C(=O)O)cn(C5CC5)c4cc3Cl)[C@@H](C)O2)[C@H](C)[C@H](O[C@H]2O[C@@H](C)C[C@@H](N(C)C)[C@@H]2O)[C@@](C)(O)C[C@H](C)CN(C)[C@@H](C)[C@H](O)[C@@]1(C)O (stereo in doubt)
MIC [1]: ≤ 0.125 µg/mL | MIC [2]: ≤ 0.125 µg/mL | MIC [3]: 0.25 µg/mL (≈ 0.212 µM) | MIC [4]: 0.125 µg/mL (≈ 0.106 µM) | MIC [5]: ≤ 0.125 µg/mL | MIC [6]: 0.25 µg/mL (≈ 0.212 µM) | MIC [7]: > 64 µg/mL | MIC [8]: 1 µg/mL (≈ 0.846 µM) | MIC [9]: 0.5 µg/mL (≈ 0.423 µM) | MIC [10]: 0.5 µg/mL (≈ 0.423 µM) | MIC [11]: 0.5 µg/mL (≈ 0.423 µM) | MIC [12]: 0.5 µg/mL (≈ 0.423 µM) | MIC [13]: 0.25 µg/mL (≈ 0.212 µM)
